{
  "source": "ChEMBL document CHEMBL1153492",
  "about": "“Design, synthesis, and structure-activity relationships of 1,3-dihydrobenzimidazol-2-one analogues as anti-HIV agents” (Bioorg Med Chem, 2009)",
  "data": [
    {"tested_on": "Human immunodeficiency virus 1", "assay": "Antiviral activity against HIV1 3B infected in human MT4 cells assessed as reduction of virus-induced cytopathic effect after 5 days", "assay_type": "functional, organism-based", "details": "Human immunodeficiency virus 1, 3B, MT4, 120 h", "summary_of_the_method": "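MT-4 cells infected with HIV-1 IIIB at about 100-times the CCID50 per ml of cell suspension, plated and mixed with compound, then incubated at 37 °C for 5 days. Viable cell number was then determined. EC50 is the concentration that reduces virus-induced cytopathicity by 50%.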", "units": {"EC50": "µM"}, "values": [
      {"smiles": "O=C(CCl)Nc1ccc(Cl)cc1NS(=O)(=O)c1c(Cl)cccc1Cl", "EC50": 1.5},
      {"smiles": "O=C(CCl)Nc1ccc(Cl)cc1NS(=O)(=O)c1cc(Cl)cc(Cl)c1", "EC50": 8.99},
      {"smiles": "O=c1[nH]c2ccc(Cl)cc2n1S(=O)(=O)c1c(Cl)cccc1Cl", "EC50": 1.52},
      {"smiles": "O=C1CN(S(=O)(=O)c2cccc(F)c2)c2cc(Cl)ccc2N1", "EC50": 7.04},
      {"smiles": "O=c1[nH]c2ccc(Cl)cc2n1S(=O)(=O)c1ccccc1F", "EC50": 0.23},
      {"smiles": "O=C1CN(S(=O)(=O)c2c(F)cccc2F)c2cc(Cl)ccc2N1", "EC50": 20.7},
      {"smiles": "O=C1CN(S(=O)(=O)c2ccccc2F)c2cc(Cl)ccc2N1", "EC50": 6.1},
      {"smiles": "Cc1cc(C)cc(S(=O)(=O)N2CC(=O)Nc3ccc(Cl)cc32)c1", "EC50": 0.1},
      {"smiles": "O=C1CN(S(=O)(=O)c2cc(F)cc(F)c2)c2cc(Cl)ccc2N1", "EC50": 14},
      {"smiles": "N#Cc1cccc(S(=O)(=O)Nc2cc(Cl)ccc2NC(=O)CCl)c1", "EC50": "> 156"},
      {"smiles": "O=C1CN(S(=O)(=O)c2cc(Cl)cc(Cl)c2)c2cc(Cl)ccc2N1", "EC50": 26.7},
      {"smiles": "O=c1[nH]c2ccc(Cl)cc2n1S(=O)(=O)c1ccc(F)cc1", "EC50": 36},
      {"smiles": "O=C1CN(S(=O)(=O)c2c(Cl)cccc2Cl)c2cc(Cl)ccc2N1", "EC50": 1.09},
      {"smiles": "O=c1[nH]c2ccc(Cl)cc2n1S(=O)(=O)c1cc(Cl)cc(Cl)c1", "EC50": 0.048},
      {"smiles": "O=C1CN(S(=O)(=O)c2ccc(F)cc2)c2cc(Cl)ccc2N1", "EC50": "> 172"},
      {"smiles": "N#Cc1cccc(S(=O)(=O)n2c(=O)[nH]c3ccc(Cl)cc32)c1", "EC50": 0.149},
      {"smiles": "Cc1cc(C)cc(S(=O)(=O)Nc2cc(Cl)ccc2NC(=O)CCl)c1", "EC50": 0.047},
      {"smiles": "N#Cc1cccc(S(=O)(=O)N2CC(=O)Nc3ccc(Cl)cc32)c1", "EC50": "≥ 47.7"},
      {"smiles": "O=C(CCl)Nc1ccc(Cl)cc1NS(=O)(=O)c1c(F)cccc1F", "EC50": 6.96},
      {"smiles": "O=C(CCl)Nc1ccc(Cl)cc1NS(=O)(=O)c1cc(F)cc(F)c1", "EC50": 11.2},
      {"smiles": "O=c1[nH]c2ccc(Cl)cc2n1S(=O)(=O)c1cccc(F)c1", "EC50": 0.043}
    ]},
    {"tested_on": "not listed separately", "assay": "Cytotoxicity against human MT4 cells after 5 days", "assay_type": "cell-based", "details": "not given", "summary_of_the_method": "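Run in MT-4 cells in parallel with the HIV-1 IIIB cytopathicity assay, with 37 °C incubation for 5 days and a read-out of viable MT-4 cell number.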", "units": {"CC50 at 120 h": "µM"}, "values": [
      {"smiles": "O=C(CCl)Nc1ccc(Cl)cc1NS(=O)(=O)c1c(Cl)cccc1Cl", "CC50 at 120 h": 160},
      {"smiles": "O=C(CCl)Nc1ccc(Cl)cc1NS(=O)(=O)c1cc(Cl)cc(Cl)c1", "CC50 at 120 h": "> 292"},
      {"smiles": "O=c1[nH]c2ccc(Cl)cc2n1S(=O)(=O)c1c(Cl)cccc1Cl", "CC50 at 120 h": "> 331"},
      {"smiles": "O=C1CN(S(=O)(=O)c2cccc(F)c2)c2cc(Cl)ccc2N1", "CC50 at 120 h": 189},
      {"smiles": "O=c1[nH]c2ccc(Cl)cc2n1S(=O)(=O)c1ccccc1F", "CC50 at 120 h": "> 383"},
      {"smiles": "O=C1CN(S(=O)(=O)c2c(F)cccc2F)c2cc(Cl)ccc2N1", "CC50 at 120 h": 180},
      {"smiles": "O=C1CN(S(=O)(=O)c2ccccc2F)c2cc(Cl)ccc2N1", "CC50 at 120 h": 197},
      {"smiles": "Cc1cc(C)cc(S(=O)(=O)N2CC(=O)Nc3ccc(Cl)cc32)c1", "CC50 at 120 h": 80.6},
      {"smiles": "O=C1CN(S(=O)(=O)c2cc(F)cc(F)c2)c2cc(Cl)ccc2N1", "CC50 at 120 h": 187},
      {"smiles": "N#Cc1cccc(S(=O)(=O)Nc2cc(Cl)ccc2NC(=O)CCl)c1", "CC50 at 120 h": "> 156"},
      {"smiles": "O=C1CN(S(=O)(=O)c2cc(Cl)cc(Cl)c2)c2cc(Cl)ccc2N1", "CC50 at 120 h": "≥ 206"},
      {"smiles": "O=c1[nH]c2ccc(Cl)cc2n1S(=O)(=O)c1ccc(F)cc1", "CC50 at 120 h": "≥ 355"},
      {"smiles": "O=C1CN(S(=O)(=O)c2c(Cl)cccc2Cl)c2cc(Cl)ccc2N1", "CC50 at 120 h": "> 319"},
      {"smiles": "O=c1[nH]c2ccc(Cl)cc2n1S(=O)(=O)c1cc(Cl)cc(Cl)c1", "CC50 at 120 h": 179},
      {"smiles": "O=C1CN(S(=O)(=O)c2ccc(F)cc2)c2cc(Cl)ccc2N1", "CC50 at 120 h": 172},
      {"smiles": "N#Cc1cccc(S(=O)(=O)n2c(=O)[nH]c3ccc(Cl)cc32)c1", "CC50 at 120 h": 205},
      {"smiles": "Cc1cc(C)cc(S(=O)(=O)Nc2cc(Cl)ccc2NC(=O)CCl)c1", "CC50 at 120 h": 35.1},
      {"smiles": "N#Cc1cccc(S(=O)(=O)N2CC(=O)Nc3ccc(Cl)cc32)c1", "CC50 at 120 h": 186},
      {"smiles": "O=C(CCl)Nc1ccc(Cl)cc1NS(=O)(=O)c1c(F)cccc1F", "CC50 at 120 h": 175},
      {"smiles": "O=C(CCl)Nc1ccc(Cl)cc1NS(=O)(=O)c1cc(F)cc(F)c1", "CC50 at 120 h": 179},
      {"smiles": "O=c1[nH]c2ccc(Cl)cc2n1S(=O)(=O)c1cccc(F)c1", "CC50 at 120 h": 128},
      {"smiles": "O=C1Nc2ccc(Cl)cc2[C@@](C#CC2CC2)(C(F)(F)F)O1", "note": "[EFAVIRENZ]", "CC50 at 120 h": "> 6"},
      {"smiles": "Cc1ccnc2c1NC(=O)c1cccnc1N2C1CC1", "note": "[NEVIRAPINE]", "CC50 at 120 h": "> 15"}
    ]},
    {"tested_on": "not listed separately", "assay": "Selectivity index, CC50 for human MT4 cells to EC50 for HIV1 3B", "assay_type": "toxicity, cell-based", "details": "read-out: Ratio CC50/EC50", "values": [
      {"smiles": "O=C(CCl)Nc1ccc(Cl)cc1NS(=O)(=O)c1c(Cl)cccc1Cl", "selectivity ratio": 107},
      {"smiles": "O=C(CCl)Nc1ccc(Cl)cc1NS(=O)(=O)c1cc(Cl)cc(Cl)c1", "selectivity ratio": "> 32"},
      {"smiles": "O=c1[nH]c2ccc(Cl)cc2n1S(=O)(=O)c1c(Cl)cccc1Cl", "selectivity ratio": "> 218"},
      {"smiles": "O=C1CN(S(=O)(=O)c2cccc(F)c2)c2cc(Cl)ccc2N1", "selectivity ratio": 27},
      {"smiles": "O=c1[nH]c2ccc(Cl)cc2n1S(=O)(=O)c1ccccc1F", "selectivity ratio": "> 1660"},
      {"smiles": "O=C1CN(S(=O)(=O)c2c(F)cccc2F)c2cc(Cl)ccc2N1", "selectivity ratio": 9},
      {"smiles": "O=C1CN(S(=O)(=O)c2ccccc2F)c2cc(Cl)ccc2N1", "selectivity ratio": 32},
      {"smiles": "Cc1cc(C)cc(S(=O)(=O)N2CC(=O)Nc3ccc(Cl)cc32)c1", "selectivity ratio": 782},
      {"smiles": "O=C1CN(S(=O)(=O)c2cc(F)cc(F)c2)c2cc(Cl)ccc2N1", "selectivity ratio": 13},
      {"smiles": "N#Cc1cccc(S(=O)(=O)Nc2cc(Cl)ccc2NC(=O)CCl)c1", "selectivity ratio": "< 1"},
      {"smiles": "O=C1CN(S(=O)(=O)c2cc(Cl)cc(Cl)c2)c2cc(Cl)ccc2N1", "selectivity ratio": "> 8"},
      {"smiles": "O=c1[nH]c2ccc(Cl)cc2n1S(=O)(=O)c1ccc(F)cc1", "selectivity ratio": "≥ 10"},
      {"smiles": "O=C1CN(S(=O)(=O)c2c(Cl)cccc2Cl)c2cc(Cl)ccc2N1", "selectivity ratio": "> 293"},
      {"smiles": "O=c1[nH]c2ccc(Cl)cc2n1S(=O)(=O)c1cc(Cl)cc(Cl)c1", "selectivity ratio": 3740},
      {"smiles": "O=C1CN(S(=O)(=O)c2ccc(F)cc2)c2cc(Cl)ccc2N1", "selectivity ratio": "< 1"},
      {"smiles": "N#Cc1cccc(S(=O)(=O)n2c(=O)[nH]c3ccc(Cl)cc32)c1", "selectivity ratio": 1360},
      {"smiles": "Cc1cc(C)cc(S(=O)(=O)Nc2cc(Cl)ccc2NC(=O)CCl)c1", "selectivity ratio": 747},
      {"smiles": "N#Cc1cccc(S(=O)(=O)N2CC(=O)Nc3ccc(Cl)cc32)c1", "selectivity ratio": "≤ 4"},
      {"smiles": "O=C(CCl)Nc1ccc(Cl)cc1NS(=O)(=O)c1c(F)cccc1F", "selectivity ratio": 25},
      {"smiles": "O=C(CCl)Nc1ccc(Cl)cc1NS(=O)(=O)c1cc(F)cc(F)c1", "selectivity ratio": 16},
      {"smiles": "O=c1[nH]c2ccc(Cl)cc2n1S(=O)(=O)c1cccc(F)c1", "selectivity ratio": 2960}
    ]},
    {"target": "Human immunodeficiency virus type 1 reverse transcriptase (Human immunodeficiency virus 1, UniProt Q72547)", "assay": "Inhibition of HIV1 recombinant RNA-dependent DNA polymerase activity of reverse transcriptase assessed as incorporation of radioactive dTTP into poly(rA)/oligo(dT)", "details": "not given", "units": {"IC50": "µM"}, "values": [
      {"smiles": "O=C(CCl)Nc1ccc(Cl)cc1NS(=O)(=O)c1c(Cl)cccc1Cl", "IC50": 32.7},
      {"smiles": "O=C(CCl)Nc1ccc(Cl)cc1NS(=O)(=O)c1cc(Cl)cc(Cl)c1", "IC50": 15.9},
      {"smiles": "O=c1[nH]c2ccc(Cl)cc2n1S(=O)(=O)c1c(Cl)cccc1Cl", "IC50": "> 100"},
      {"smiles": "O=C1CN(S(=O)(=O)c2cccc(F)c2)c2cc(Cl)ccc2N1", "IC50": "> 40"},
      {"smiles": "O=c1[nH]c2ccc(Cl)cc2n1S(=O)(=O)c1ccccc1F", "IC50": 0.85},
      {"smiles": "O=C1CN(S(=O)(=O)c2c(F)cccc2F)c2cc(Cl)ccc2N1", "IC50": "> 40"},
      {"smiles": "O=C1CN(S(=O)(=O)c2ccccc2F)c2cc(Cl)ccc2N1", "IC50": "> 40"},
      {"smiles": "Cc1cc(C)cc(S(=O)(=O)N2CC(=O)Nc3ccc(Cl)cc32)c1", "IC50": "> 40"},
      {"smiles": "O=C1CN(S(=O)(=O)c2cc(F)cc(F)c2)c2cc(Cl)ccc2N1", "IC50": "> 40"},
      {"smiles": "N#Cc1cccc(S(=O)(=O)Nc2cc(Cl)ccc2NC(=O)CCl)c1", "IC50": 284},
      {"smiles": "O=C1CN(S(=O)(=O)c2cc(Cl)cc(Cl)c2)c2cc(Cl)ccc2N1", "IC50": "> 40"},
      {"smiles": "O=c1[nH]c2ccc(Cl)cc2n1S(=O)(=O)c1ccc(F)cc1", "IC50": "> 40"},
      {"smiles": "O=C1CN(S(=O)(=O)c2c(Cl)cccc2Cl)c2cc(Cl)ccc2N1", "IC50": 1.67},
      {"smiles": "O=c1[nH]c2ccc(Cl)cc2n1S(=O)(=O)c1cc(Cl)cc(Cl)c1", "IC50": 0.003},
      {"smiles": "O=C1CN(S(=O)(=O)c2ccc(F)cc2)c2cc(Cl)ccc2N1", "IC50": "> 40"},
      {"smiles": "N#Cc1cccc(S(=O)(=O)n2c(=O)[nH]c3ccc(Cl)cc32)c1", "IC50": 0.36},
      {"smiles": "Cc1cc(C)cc(S(=O)(=O)Nc2cc(Cl)ccc2NC(=O)CCl)c1", "IC50": 3.36},
      {"smiles": "N#Cc1cccc(S(=O)(=O)N2CC(=O)Nc3ccc(Cl)cc32)c1", "IC50": "> 40"},
      {"smiles": "O=C(CCl)Nc1ccc(Cl)cc1NS(=O)(=O)c1c(F)cccc1F", "IC50": 30.4},
      {"smiles": "O=C(CCl)Nc1ccc(Cl)cc1NS(=O)(=O)c1cc(F)cc(F)c1", "IC50": 27.8},
      {"smiles": "O=c1[nH]c2ccc(Cl)cc2n1S(=O)(=O)c1cccc(F)c1", "IC50": 0.132}
    ]}
  ]
}
